Assays:
h-NTPDase1 = biological target: T1, h-NTPDase1 (Homo sapiens, UniProt P49961); assay: h-NTPDase activity assay; format: biochemical; details: for inhibition at 100 µM: read-out: % Inhibition h-NTPDase1
T1 sequence (P49961 1-510): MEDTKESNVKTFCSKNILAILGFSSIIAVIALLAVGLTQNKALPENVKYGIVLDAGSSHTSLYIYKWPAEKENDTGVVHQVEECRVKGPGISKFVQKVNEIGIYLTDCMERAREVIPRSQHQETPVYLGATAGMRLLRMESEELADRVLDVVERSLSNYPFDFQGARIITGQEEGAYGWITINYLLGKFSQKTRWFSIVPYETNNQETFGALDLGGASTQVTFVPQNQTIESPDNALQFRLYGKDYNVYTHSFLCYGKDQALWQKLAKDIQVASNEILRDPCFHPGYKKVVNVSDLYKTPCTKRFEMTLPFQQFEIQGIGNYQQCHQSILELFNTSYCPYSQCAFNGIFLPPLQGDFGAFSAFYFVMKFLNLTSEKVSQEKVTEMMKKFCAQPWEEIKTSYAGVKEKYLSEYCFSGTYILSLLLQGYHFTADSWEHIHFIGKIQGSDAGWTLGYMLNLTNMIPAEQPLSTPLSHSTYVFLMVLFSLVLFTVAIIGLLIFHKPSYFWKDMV

h-NTPDase3 = biological target: T2, h-NTPDase3 (Homo sapiens, UniProt O75355); assay: h-NTPDase activity assay; format: biochemical; details: for inhibition at 100 µM: read-out: % Inhibition h-NTPDase3
T2 sequence (O75355 1-529): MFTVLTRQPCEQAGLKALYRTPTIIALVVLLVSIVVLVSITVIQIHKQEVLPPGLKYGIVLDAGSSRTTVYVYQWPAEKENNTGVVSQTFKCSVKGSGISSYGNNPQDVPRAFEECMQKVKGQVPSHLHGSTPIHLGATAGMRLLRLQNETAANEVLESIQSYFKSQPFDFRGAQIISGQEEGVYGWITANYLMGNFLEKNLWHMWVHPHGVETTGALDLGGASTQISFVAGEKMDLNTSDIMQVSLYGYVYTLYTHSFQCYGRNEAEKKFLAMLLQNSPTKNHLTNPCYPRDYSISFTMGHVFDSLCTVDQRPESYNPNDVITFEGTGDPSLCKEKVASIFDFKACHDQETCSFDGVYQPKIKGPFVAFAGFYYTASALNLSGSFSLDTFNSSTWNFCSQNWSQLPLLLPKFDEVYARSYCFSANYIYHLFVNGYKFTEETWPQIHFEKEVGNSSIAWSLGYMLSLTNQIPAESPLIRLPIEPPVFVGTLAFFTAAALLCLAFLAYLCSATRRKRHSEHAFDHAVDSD
Summary of the method: (§1)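 Human NTPDase1, -2, -3 or -8 came from COS-7 cells transfected with plasmids via Lipofectamine, harvested at 44–48 h, sonicated and cleared of nuclei, with protein measured by Bradford. Enzyme per well was 12, 37, 43 or 63 ng respectively. Compound (0.1 mM final) was pre-incubated 10 min at 37 °C in 50 mM Tris–HCl, 5 mM CaCl2, pH 7.4. The reaction was started with ATP (100 µM), run 15 min, and stopped with malachite green; Pi was read at 630 nm.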

h-NPP1 = biological target: T3, h-NPP1 (Homo sapiens, UniProt P22413); assay: h-NPP1 activity assay; format: biochemical; details: for inhibition at 100 µM: read-out: % Inhibition h-NPP1
T3 sequence (P22413 1-925): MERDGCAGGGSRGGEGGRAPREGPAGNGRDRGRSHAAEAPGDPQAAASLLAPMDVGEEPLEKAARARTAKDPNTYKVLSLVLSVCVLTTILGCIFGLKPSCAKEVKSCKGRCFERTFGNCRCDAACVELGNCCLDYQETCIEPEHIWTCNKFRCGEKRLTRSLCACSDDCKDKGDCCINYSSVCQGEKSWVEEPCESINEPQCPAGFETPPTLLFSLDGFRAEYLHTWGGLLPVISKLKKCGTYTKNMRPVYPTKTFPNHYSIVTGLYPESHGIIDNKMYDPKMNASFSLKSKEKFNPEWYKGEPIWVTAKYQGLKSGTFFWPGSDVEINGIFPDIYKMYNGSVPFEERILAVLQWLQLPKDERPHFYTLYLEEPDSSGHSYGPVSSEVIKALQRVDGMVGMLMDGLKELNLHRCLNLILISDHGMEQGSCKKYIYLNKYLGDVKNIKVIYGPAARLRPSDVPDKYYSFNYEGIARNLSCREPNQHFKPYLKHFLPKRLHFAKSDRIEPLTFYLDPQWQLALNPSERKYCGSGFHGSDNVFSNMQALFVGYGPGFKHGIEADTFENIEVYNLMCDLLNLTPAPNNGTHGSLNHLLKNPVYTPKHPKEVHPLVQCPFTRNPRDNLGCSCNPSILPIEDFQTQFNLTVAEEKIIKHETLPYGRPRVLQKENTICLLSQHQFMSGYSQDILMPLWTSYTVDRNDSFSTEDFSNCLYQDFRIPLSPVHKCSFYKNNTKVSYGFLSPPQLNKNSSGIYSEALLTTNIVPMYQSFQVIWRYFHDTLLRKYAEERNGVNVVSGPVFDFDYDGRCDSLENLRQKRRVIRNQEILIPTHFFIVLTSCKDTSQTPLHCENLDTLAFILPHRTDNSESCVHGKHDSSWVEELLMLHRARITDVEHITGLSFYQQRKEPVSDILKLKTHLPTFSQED

h-e5’NT = biological target: T4, h-e5’NT (Homo sapiens, UniProt P21589); assay: h-e5’NT activity assay; format: biochemical; details: for inhibition at 100 µM: read-out: % Inhibition h-e5’NT
T4 sequence (P21589 27-574): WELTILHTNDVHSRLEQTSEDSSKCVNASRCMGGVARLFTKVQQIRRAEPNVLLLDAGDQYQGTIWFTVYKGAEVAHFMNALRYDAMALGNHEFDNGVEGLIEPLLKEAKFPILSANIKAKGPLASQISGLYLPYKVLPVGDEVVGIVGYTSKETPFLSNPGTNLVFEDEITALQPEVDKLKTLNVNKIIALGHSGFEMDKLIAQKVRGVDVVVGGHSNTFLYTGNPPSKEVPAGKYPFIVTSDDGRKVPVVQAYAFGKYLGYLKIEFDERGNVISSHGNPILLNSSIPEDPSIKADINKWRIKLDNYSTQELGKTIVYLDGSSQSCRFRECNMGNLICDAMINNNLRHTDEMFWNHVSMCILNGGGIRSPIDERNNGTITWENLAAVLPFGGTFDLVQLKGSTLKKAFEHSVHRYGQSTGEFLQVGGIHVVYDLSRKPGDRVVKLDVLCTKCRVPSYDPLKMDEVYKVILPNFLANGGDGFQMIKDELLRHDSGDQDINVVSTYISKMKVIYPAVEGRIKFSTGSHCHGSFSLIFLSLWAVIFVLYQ
Summary of the method: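 Human ecto-5′-nucleotidase from transfected COS-7 cells was pre-incubated 10 min at 37 °C with compound (0.1 mM final) in 50 mM Tris–HCl with MgCl₂ and CaCl₂, pH 7.4. The reaction was started with AMP (2 mM solution as added) and run 20 min at 37 °C. Released phosphate was detected with malachite green at 630 nm, in triplicate.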

MTT assay = format: cell-based, human; details: human, MCF-7 breast cancer cells, MCF-7, 100 μM; for cytotoxicity at 24 h, 100 µM: % Cytotoxicity ± SD; for viability at 24 h, 100 µM: % Viability
[1] = tested on: MCF-7 breast cancer cells; assay: MTT assay; format: cell-based, human; details: MCF-7, 100 μM, 24 h, 100 µM
h-NTPDases = assay: h-NTPDase activity assay, all four isoenzymes; format: biochemical, human
Summary of the method: as §1

h-NTPDase2 = biological target: T5, h-NTPDase2 (Homo sapiens, UniProt Q9Y5L3); assay: h-NTPDase activity assay; format: biochemical; details: for inhibition at 100 µM: read-out: % Inhibition h-NTPDase2
T5 sequence (Q9Y5L3 1-495): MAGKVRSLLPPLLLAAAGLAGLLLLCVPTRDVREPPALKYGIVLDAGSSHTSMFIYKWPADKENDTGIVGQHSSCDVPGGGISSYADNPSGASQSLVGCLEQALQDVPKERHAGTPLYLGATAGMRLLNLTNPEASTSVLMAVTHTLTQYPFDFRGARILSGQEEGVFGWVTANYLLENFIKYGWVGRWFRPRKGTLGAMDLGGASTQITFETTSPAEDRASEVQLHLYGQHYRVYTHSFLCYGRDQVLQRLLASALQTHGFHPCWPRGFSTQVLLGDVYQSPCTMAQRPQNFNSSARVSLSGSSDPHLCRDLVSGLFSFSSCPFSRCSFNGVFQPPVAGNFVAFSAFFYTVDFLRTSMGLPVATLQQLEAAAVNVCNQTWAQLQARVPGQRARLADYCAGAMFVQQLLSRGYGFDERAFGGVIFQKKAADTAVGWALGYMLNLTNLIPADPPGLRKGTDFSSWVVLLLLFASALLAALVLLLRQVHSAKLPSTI

h-NTPDase8 = biological target: T6, h-NTPDase8 (Homo sapiens, UniProt Q5MY95); assay: h-NTPDase activity assay; format: biochemical
T6 sequence (Q5MY95 1-495): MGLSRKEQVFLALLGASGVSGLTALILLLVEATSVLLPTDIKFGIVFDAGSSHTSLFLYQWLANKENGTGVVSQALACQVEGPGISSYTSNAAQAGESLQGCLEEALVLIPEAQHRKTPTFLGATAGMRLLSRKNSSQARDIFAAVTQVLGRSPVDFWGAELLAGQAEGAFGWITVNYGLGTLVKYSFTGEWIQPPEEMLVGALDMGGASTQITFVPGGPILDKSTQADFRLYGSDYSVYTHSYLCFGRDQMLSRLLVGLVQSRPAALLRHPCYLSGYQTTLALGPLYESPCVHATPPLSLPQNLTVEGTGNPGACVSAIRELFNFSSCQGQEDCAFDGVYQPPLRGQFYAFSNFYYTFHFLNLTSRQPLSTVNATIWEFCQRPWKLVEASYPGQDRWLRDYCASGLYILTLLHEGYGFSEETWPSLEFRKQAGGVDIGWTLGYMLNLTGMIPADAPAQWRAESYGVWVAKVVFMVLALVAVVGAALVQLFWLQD

[2] = tested on: h-NTPDase1, -2, -3, and -8 isoenzymes, h-NPP1, and h-e5′NT; assay: Enzymatic assays, all ectonucleotidases; format: biochemical, human; details: at 100 µM

inhibition at 100 µM (h-NTPDase1) [%] | inhibition at 100 µM (h-NTPDase3) [%] | IC50 (h-NPP1) [µM] | inhibition at 100 µM (h-NPP1) [%] | IC50 (h-e5’NT) [µM] | inhibition at 100 µM (h-e5’NT) [%] | activity against all four h-NTPDase isoenzymes (h-NTPDases) | inhibition at 100 µM (h-NTPDase2) [%] | inhibition at 100 µM (h-NTPDase8; read-out: % Inhibition h-NTPDase8, at 100 µM) [%] | % inhibition for all enzymes except h-e5′NT [2] | IC50 (h-NTPDase1) [µM] | IC50 (h-NTPDase2) [µM] | IC50 (h-NTPDase3) [µM] | IC50 (h-NTPDase8) [µM] | Structure (SMILES) | cytotoxicity at 24 h, 100 µM (MTT assay) [%] | viability at 24 h, 100 µM (MTT assay) [%] | % Cytotoxicity ± SD [1] [%] | % Viability [1] [%]
37 | 30.6 | 0.23 ± 0.02 | 67 | 0.092 ± 0.02 | 67.9 | poor activity |  |  |  |  |  |  |  | O=C(NCc1ccc(Cl)cc1)c1ccc2ncccc2c1 [Compound 4a, N-(4-chlorobenzyl)quinoline-6-carboxamide] | 37 | 62.7 | 37.3 ± 1.80 | 
19.5 | 25.1 |  |  | 0.99 ± 0.13 | 54.9 | poor activity | 39.6 | 29.8 | less than 50% |  |  |  |  | COc1ccc(CNC(=O)c2ccc3ncccc3c2)c(OC)c1 [Compound 4i, N-(2,4-dimethoxybenzyl)quinoline-6-carboxamide] | 41.5 ± 0.31 | 58.5 |  | 
33.1 | 35.6 | 13.5 ± 1.24 | 85.5 | 0.44 ± 0.07 | 72.4 | poor activity | 26.2 |  |  |  |  |  |  | O=C(NCc1ccc(Cl)cc1Cl)c1ccc2ncccc2c1 [Compound 4j, N-(2,4-dichlorobenzyl)quinoline-6-carboxamide] | 55 ± 1.36 | 43 to 45 |  | 45.0

Second part, the compound before the results:

Structure (SMILES) | inhibition at 100 µM (h-NTPDase1) [%] | inhibition at 100 µM (h-NTPDase3) [%] | IC50 (h-NPP1) [µM] | inhibition at 100 µM (h-NPP1) [%] | IC50 (h-e5’NT) [µM] | inhibition at 100 µM (h-e5’NT) [%] | activity against all four h-NTPDase isoenzymes (h-NTPDases) | inhibition at 100 µM (h-NTPDase2) [%] | inhibition at 100 µM (h-NTPDase8; read-out: % Inhibition h-NTPDase8, at 100 µM) [%] | % inhibition for all enzymes except h-e5′NT [2] | IC50 (h-NTPDase1) [µM] | IC50 (h-NTPDase2) [µM] | IC50 (h-NTPDase3) [µM] | IC50 (h-NTPDase8) [µM] | cytotoxicity at 24 h, 100 µM (MTT assay) [%] | viability at 24 h, 100 µM (MTT assay) [%] | % Cytotoxicity ± SD [1] [%] | % Viability [1] [%]
Nc1c(S(=O)(=O)O)cc(Nc2ccc(Nc3nc(Cl)nc(Nc4cccc(S(=O)(=O)O)c4)n3)c(S(=O)(=O)O)c2)c2c1C(=O)c1ccccc1C2=O [Reactive blue 2, reference compound] |  |  |  |  |  |  |  |  |  |  | 16.1 ± 1.02 | 24.1 ± 3.01 | 4.31 ± 0.41 | 101 ± 2.34 |  |  |  | 
Cc1ccc(C(=O)Nc2ccc(S(=O)(=O)O)c3cc(S(=O)(=O)O)cc(S(=O)(=O)O)c23)cc1NC(=O)c1cccc(NC(=O)Nc2cccc(C(=O)Nc3cc(C(=O)Nc4ccc(S(=O)(=O)O)c5cc(S(=O)(=O)O)cc(S(=O)(=O)O)c45)ccc3C)c2)c1 [Suramin, reference compound] |  |  |  |  | 42.1 ± 7.8 |  |  |  |  |  |  |  |  |  |  |  |  | 

— PMC13022283 (Scientific Reports, 2026)
